Most compounds without a hit are left out; they make up all but 1.9% or so of the library.
MT stabilize HCS: microtubule stabilizers in HeLa cells, primary screen, imaging, high-content imaging. 200,000 tested, 0.83% active. % tubulin-high responders, % at 10 µM. HeLa tubulin immunostaining HCS, 24 h; share of cells brighter than vehicle mean+2SD;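 active = plate Z-score above 3 for both tubulin-high and condensed-nucleus cell shares, with cell loss under 80%, at 10 µM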;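 note: anti alpha tubulin signal scored within the nucleus-defined area of each cell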
bCat nuc transl: modulators of beta-catenin nuclear translocation, primary screen, imaging, HeLa cells, immunofluorescence, high-content | nuclear translocation activity, % at 5 µM | 190,000 tested, 0.3% active | AID 1665, 2009;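 active = nuclear translocation activity above 50% at 5 µM, with a well cell count of 50 or more; inconclusive = wells under 50 cells across six images, flagged as toxic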;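 note: per-cell ratio of nuclear to cytoplasmic median beta-catenin stain intensity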
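Test system: HeLa cells, endogenous beta-catenin; Compound: single 5 µM dose plus 0.02–20 µM confirmation series; Times: compound exposure 24 h at 37°C; Signal: fluorescence imaging of beta-catenin antibody stain plus DAPI; Read-out: % activation, nuclear-to-cytoplasmic median beta-catenin signal ratio per cell.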
Autophagy HCS: autophagy modulators in MEF cells, primary screen, imaging, high-content, MEF GFP-LC3. AID 463193, 2010. 190,000 tested, 0.98% active. MEF GFP-LC3 puncta imaging; test concentration mostly 10 µM. calls only at 10 µM (by protocol);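 active = percentage of spot-positive cells more than 3 SD above its plate mean, without a fluorescence outlier flag or 80% toxicity; inconclusive = no clear call, values can overlap the other calls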
Ins promoter up: insulin promoter activators in MIN6 cells, imaging, high-content screening, mouse beta cells; MIN6 insulin promoter-GFP reporter; stronger effect = higher value; z-score at 5 µM; 190,000 tested, 0.3% active;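 active = z-score above 3 at 5 µM with at least 500 cells counted in the well; inconclusive = wells under 500 cells, flagged as cytotoxic or low count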
Of the large screens only hits and unclear results are named; the others gave an inactive call.

Cc1ccc(Nc2nc(-c3ccc(S(=O)(=O)N4CCCC4)cc3)cs2)cc1C	none
CCC(Oc1ccccc1)C(=O)Nc1ccsc1C(=O)OC (stereo not drawn)	none
O=C(CNC(=S)N(Cc1ccccc1F)C1CCCCC1)NCCCN1CCOCC1	none
NC(=O)CN(c1ccc([N+](=O)[O-])cc1)S(=O)(=O)c1ccccc1	none
CCCCNS(=O)(=O)/C=C/c1ccccc1	Autophagy HCS active
N#C/C(=C/c1cccn1-c1cccc(C(=O)O)c1)c1ccc(F)cc1	none
CCOc1ccc(N(CC(=O)Nc2ccccc2C)S(=O)(=O)c2c(C)noc2C)cc1	MT stabilize HCS 15, bCat nuc transl 68
COC(=O)c1ccc(CSc2nc(-c3ccc(OC)cc3)nc3c2c(=O)n(C)c(=O)n3C)o1	Autophagy HCS active (no result: bCat nuc transl, Ins promoter up)
N#CC1=C(SCC(=O)Nc2ccccc2)NC(=O)CC1c1ccco1 (stereo not drawn)	MT stabilize HCS 50, Autophagy HCS active (no result: bCat nuc transl, Ins promoter up)
OC(CNCc1ccccc1C(F)(F)F)C(F)(F)F (stereo not drawn)	none
Cc1ccc(C(=O)NC2c3ccccc3-c3ccccc32)cc1	MT stabilize HCS 24, bCat nuc transl 106
Cc1cccc(OCc2n[nH]c(=S)n2C2CCCCC2)c1	MT stabilize HCS 32 (no result: Ins promoter up)
Nc1ccccc1NC1=CC(=O)CC(c2ccccc2)C1 (stereo not drawn)	none (no result: bCat nuc transl)
COc1ccc(CNC(=O)C/C(C)=N/NC(=O)COc2ccc(C)cc2Br)cc1	bCat nuc transl 146
CC(C)CC(=O)Nc1ccc2c(c1)OCO2	Autophagy HCS active
C=CCn1cnc2c(c1=O)c1nc3ccccc3nc1n2/N=C/c1cccc(OC)c1OC	none (no result: MT stabilize HCS, Autophagy HCS)
O=C(CCl)N(c1ccccc1)C1CCCCC1	Autophagy HCS inconclusive
O=C(COC(=O)c1cc(=O)[nH]c(=O)[nH]1)NCc1ccccc1	none
Cc1ccc(Nc2nc(NCCCN3CCOCC3)nc(N)c2[N+](=O)[O-])cc1C	none
CCn1cnc2scc(-c3ccccc3)c2c1=O	none (no result: bCat nuc transl)
COc1ccc(NC(=O)CN(c2cc(C)cc(C)c2)S(=O)(=O)c2c(C)noc2C)cc1OC	none
COc1ccc(NC2=CC(=O)CC(c3ccccc3)C2)c(OC)c1 (stereo not drawn)	MT stabilize HCS 32, bCat nuc transl 82
CCN(CC)c1ccc(CNc2nc3ccccc3n2C(C)C)cc1	none (no result: MT stabilize HCS, Autophagy HCS)
O=C(Cn1cnc2sc(-c3ccccc3)cc2c1=O)NCc1ccco1	MT stabilize HCS 27
O=C(COc1ccc(Cl)cc1Cl)NCc1ccco1	none
O=[N+]([O-])c1ccc(Oc2cccc(Br)c2)c2ccncc12	Autophagy HCS active
COc1ccc(CN2CCN(C(=O)C3CCC(CNS(=O)(=O)c4ccc(C)cc4)CC3)CC2)c(OC)c1OC (stereo not drawn)	Autophagy HCS active
COc1ccc(N(CC(=O)Nc2ccc3c(c2)OCO3)S(=O)(=O)c2ccc(F)cc2)cc1	Autophagy HCS active
FC(F)(F)c1cc(-c2ccco2)nc(-n2cnc3ccccc32)n1	none
O=c1[nH]c2ccc(F)cc2[nH]c1=O	Autophagy HCS active
CC(C)Cn1c(=O)c(C(=O)N/N=C/c2cccc(F)c2)c(O)c2ccccc21	none
NC(=O)c1ccccc1NC(=S)NC(=O)CCc1ccccc1	MT stabilize HCS 23 (no result: bCat nuc transl)
O=c1[nH]c2cc(NCCO)c([N+](=O)[O-])cc2[nH]1	none
COc1cccc(-c2nc(Oc3cc(C)cc(C)c3)c3ccccc3n2)c1O	Autophagy HCS active
CCC/C(O)=C1\C(=O)CC(c2ccccc2)CC1=NCCc1c(C)[nH]c2ccc(C)cc12 (stereo not drawn)	none
CCN(CC)c1ccc2cc(C(C)=O)c(=O)oc2c1	none
COc1cccc(-c2nn3c(-c4cccc(C)c4)nnc3s2)c1	none
CC(=O)Nc1ccc(C(=O)N(C)C(C(=O)Nc2ccccc2)c2ccccn2)cc1 (stereo not drawn)	Ins promoter up inconclusive (no result: bCat nuc transl)
Cc1cccc(C(=O)N2CCN(C(=O)c3cccc(C)c3)C(C)C2)c1 (stereo not drawn)	Autophagy HCS active (no result: bCat nuc transl, Ins promoter up)
O=C(Nc1ccc2c(c1)CCC2)c1cnn2c1NC(c1ccco1)CC2C(F)(F)F (stereo not drawn)	Autophagy HCS active
COC(=O)C1=C(C)NC(C)=C(C(=O)OC)C1c1cc2cc(C)ccc2[nH]c1=O	none
CCOCCCNC(=O)c1cc2c(-c3ccc(Cl)cc3)nn(C)c2s1	none (no result: bCat nuc transl)
COc1ccccc1C(=O)C1CCCN(C(=O)c2ccccn2)C1 (stereo not drawn)	none
CCOc1ccc2nc(N3CCC(C(=O)NCCCN4CCOCC4)CC3)sc2c1	none (no result: MT stabilize HCS, Autophagy HCS)
COc1cccc(C(=O)/C=C/Nc2cc(C)ccc2O)c1	Autophagy HCS active (no result: bCat nuc transl)
O=C(O)c1cnn(-c2nc(-c3ccc(F)cc3)cs2)c1C(F)(F)F	none
CCN(CC)CCn1c(=S)[nH]c2cc(Cl)ccc2c1=O	none
CCOC(=O)c1ccc(CSc2nnc(-c3ccncc3)n2N)cc1	Ins promoter up 3.8
Cc1ccc(C2c3c(oc4ccccc4c3=O)C(=O)N2c2nnc(C)s2)o1 (stereo not drawn)	none (no result: bCat nuc transl, Ins promoter up)
COc1ccc(Cl)cc1NC(=O)Cc1c(F)cccc1Cl	none
COc1ccc(-n2cnc3cc(NC(=O)c4ccco4)ccc32)cc1	none (no result: bCat nuc transl, Ins promoter up)
O=c1c(/C=N/Nc2ccccc2)c(Sc2nnnn2-c2ccccc2)nc2ccccn12	Autophagy HCS active (no result: Ins promoter up)
CCOC(=O)N1CCC(n2c(=S)[nH]c3cc(OCC)c(OCC)cc3c2=O)CC1	Autophagy HCS active (no result: bCat nuc transl)
Cc1cccc(C(=O)N2CCCCCC2)c1	none (no result: bCat nuc transl)
CCc1nnc2n1N=C(c1ccc(-c3cc(Cl)ccc3Cl)o1)CS2	Autophagy HCS active
CCSc1cc(N2CCOCC2)nc(-c2ccc(Cl)cc2)n1	none
CCCc1c(C)[nH]c2ccc(NC(C)=O)cc2c1=O	none (no result: bCat nuc transl, Ins promoter up)
COc1ccc(-c2coc3cc4oc(=O)c5ccccc5c4cc23)cc1F	bCat nuc transl 141
O=C(c1cnn2c(C(F)(F)F)cc(-c3ccc4c(c3)OCO4)nc12)N1CCCCC1	none
C/C(=N\Nc1ccc(C(=O)O)cc1)c1ccc(-n2ccnc2)cc1	none
COCCOC(=O)c1[nH]c2c(c1C)C(=O)CC(c1ccccc1)C2 (stereo not drawn)	MT stabilize HCS 25, bCat nuc transl 95, Autophagy HCS active
c1cncc(-c2noc(CC3CCCCC3)n2)c1	none
COc1ccc(C2C(C(=O)Nc3cccnc3)=C(C)Nc3nc(-c4cccs4)nn32)cc1OC (stereo not drawn)	none (no result: Autophagy HCS)
C/C(CC(=O)NCc1ccco1)=N\NC(=O)COc1ccc(Cl)cc1Cl	bCat nuc transl 59
COc1cc(N2CCCC2)c(OC)cc1/C=C1/NC(=S)NC1=O	Autophagy HCS active (no result: Ins promoter up)
Brc1ccc(-c2csc(-c3c[nH]c4ccccc34)n2)cc1	none
CCC(=O)Nc1ccc2c(c1)ncn2-c1ccccc1	Ins promoter up 5
COC(=O)C1=C(C)NC(C)=C(C(=O)OC)C1c1cc2ccc(C)cc2[nH]c1=O	MT stabilize HCS 31
Cc1ccc(C(=O)NC2CCc3ccccc3C2=O)cc1 (stereo not drawn)	none

Screens: PubChem BioAssay, several laboratories
